Experimental data reported in ChEMBL document CHEMBL4706509, “Oligosaccharide-camptothecin conjugates as potential antineoplastic drugs: Design, synthesis and biological evaluation” (Eur J Med Chem, 2020).
Values after ≈ are worked out from the molar mass of the structure shown. Active and inactive are the calls of the source. No cut-off for these calls is given here.

What was measured:
[1] = tested on: SW1990; experiment: Antitumor activity against human SW1990 cells assessed as inhibition of cell growth measured after 48 hrs by MTT assay; format: functional, cell-based; conditions: SW1990, 48 h
How it was run: (§1)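 MTT assay; cells seeded in 96-well plates, exposed 48 h to freshly prepared compound at five concentrations, four replicate wells each; MTT (5 mg/mL) added for 4 h, formazan dissolved in DMSO, absorbance at 490 nm. IC50 by nonlinear regression; mean of three independent experiments.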

[2] = tested on: HEK293; experiment: Cytotoxicity against human HEK293 cells assessed as reduction in cell viability measured after 48 hrs by MTT assay; format: cell-based; conditions: HEK293, 48 h; how it was run: as §1
[3] = tested on: HCT-116; experiment: Antitumor activity against human HCT-116 cells assessed as inhibition of cell growth measured after 48 hrs by MTT assay; format: functional, cell-based; conditions: HCT-116, 48 h; how it was run: as §1
[4] = tested on: HepG2; experiment: Antitumor activity against human HepG2 cells assessed as inhibition of cell growth measured after 48 hrs by MTT assay; format: functional, cell-based; conditions: HepG2, 48 h; how it was run: as §1
[5] = target: T1, DNA topoisomerase 1 (Homo sapiens) (UniProt P11387); experiment: Inhibition of human recombinant Topoisomerase 1 using supercoiled pBR322 DNA as substrate at 100 uM incubated for 30 mins by ethidium bromide staining based agarose gel electrophoresis
T1 sequence (whole entry): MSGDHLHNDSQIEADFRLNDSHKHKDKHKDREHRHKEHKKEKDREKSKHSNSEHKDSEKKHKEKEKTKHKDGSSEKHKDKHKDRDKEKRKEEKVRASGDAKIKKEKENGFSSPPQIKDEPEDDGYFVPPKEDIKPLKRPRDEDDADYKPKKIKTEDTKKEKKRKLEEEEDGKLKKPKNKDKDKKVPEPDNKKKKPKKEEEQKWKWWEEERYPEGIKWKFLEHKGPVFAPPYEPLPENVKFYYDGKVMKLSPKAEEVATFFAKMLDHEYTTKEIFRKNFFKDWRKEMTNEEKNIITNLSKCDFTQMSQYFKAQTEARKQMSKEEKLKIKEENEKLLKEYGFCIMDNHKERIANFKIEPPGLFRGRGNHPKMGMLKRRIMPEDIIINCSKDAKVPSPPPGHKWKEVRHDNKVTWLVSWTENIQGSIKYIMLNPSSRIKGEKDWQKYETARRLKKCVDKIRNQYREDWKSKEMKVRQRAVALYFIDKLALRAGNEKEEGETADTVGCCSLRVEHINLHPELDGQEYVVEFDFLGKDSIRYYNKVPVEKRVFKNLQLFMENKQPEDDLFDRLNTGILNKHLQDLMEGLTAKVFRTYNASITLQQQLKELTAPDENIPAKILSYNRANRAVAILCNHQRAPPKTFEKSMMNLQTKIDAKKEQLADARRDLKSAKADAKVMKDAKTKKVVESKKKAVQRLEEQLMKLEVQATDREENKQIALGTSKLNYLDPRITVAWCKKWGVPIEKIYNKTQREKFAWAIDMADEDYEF
How it was run: (§2)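 Cell-free relaxation assay: 1 U recombinant human Topo I with 0.5 µg supercoiled pBR322 in Topo I buffer (Tris-HCl pH 8.0, KCl, MgCl2, DTT, 0.1% BSA), 37 °C for 30 min. 10-HCPT and irinotecan as positive controls. Supercoiled, relaxed and nicked forms resolved on 0.8% agarose in TAE, 90 V for 2 h, ethidium bromide stained.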

[6] = target: T1, DNA topoisomerase 1 (Homo sapiens); experiment: Inhibition of human recombinant Topoisomerase 1 using supercoiled pBR322 DNA as substrate at 50 uM incubated for 30 mins by ethidium bromide staining based agarose gel electrophoresis; how it was run: as §2
[7] = Aqueous solubility of the compound in 0.1 M Na2HPO4 solution at pH 7.4 incubated for 24 hrs by HPLC analysis; format: physicochemical; conditions: buffer, pH 7.4, 24 h
How it was run: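 Excess solid shaken in 0.2 mL 0.1 M phosphate buffer, pH 7.4, at 25 °C for 24 h, then filtered. Filtrate (100 µL) diluted to 1.5 mL and analysed by isocratic HPLC (CH3CN:H2O 40/60, 1.0 mL/min, 35 °C column, 254 nm). Concentration read from a calibration curve built from DMSO standards. Values are the mean of triplicate determinations, in mg/mL.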

[8] = Stability of compound in 10% phosphate buffer assessed as proportion of lactone form level at pH 7.4 measured after 48 hrs by HPLC analysis; format: physicochemical; conditions: read-out: Drug metabolism
How it was run: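 1.0 mg dissolved in 50 mL 0.1 M phosphate buffer, pH 7.4, and shaken at 37 °C. […] Lactone versus carboxylate (ring-opened) form quantified by HPLC area normalisation. Mean of triplicate determinations.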

SMILES | IC50 [1] [µM] | IC50 [2] [µM] | IC50 [3] [µM] | IC50 [4] [µM] | inhibition [5] | inhibition [6] | solubility [7] [µg/mL] | remaining at 48 h [8] [%]
CC[C@@]1(OC(=O)NCCOCCO[C@@H]2O[C@H](COC(C)=O)[C@@H](OC(C)=O)[C@H](OC(N)=O)[C@@H]2OC(C)=O)C(=O)OCc2c1cc1n(c2=O)Cc2cc3ccccc3nc2-1 | 7.6 | 50.2 | 3.6 | 3.7 | – | – | – | –
CC[C@@]1(OC(=O)NCCOCCOCCO[C@@H]2O[C@H](CO)[C@H](O)[C@H](O)[C@H]2O)C(=O)OCc2c1cc1n(c2=O)Cc2cc3ccccc3nc2-1 | 19.9 | 0.7 | 8.2 | 1.2 | Active | – | – | –
CC[C@@]1(OC(=O)NCCO[C@@H]2O[C@H](COC(C)=O)[C@@H](OC(C)=O)[C@H](OC(N)=O)[C@@H]2OC(C)=O)C(=O)OCc2c1cc1n(c2=O)Cc2cc3ccccc3nc2-1 | 20.6 | 3.9 | 10.8 | 18.5 | – | – | – | –
CC[C@@]1(OC(=O)NCCO[C@@H]2O[C@H](CO)[C@@H](O)[C@H](O)[C@@H]2O)C(=O)OCc2c1cc1n(c2=O)Cc2cc3ccccc3nc2-1 | 20.4 | 5.8 | 8.2 | 10.3 | – | – | – | –
CC[C@@]1(OC(=O)NCCOCCOCCO[C@@H]2O[C@H](COC(C)=O)[C@@H](OC(C)=O)[C@H](OC(C)=O)[C@H]2OC(C)=O)C(=O)OCc2c1cc1n(c2=O)Cc2cc3ccccc3nc2-1 | 4.5 | 0.6 | 0.8 | 0.7 | – | – | – | –
CC[C@@]1(OC(=O)NCCOCCO[C@@H]2O[C@H](COC(C)=O)[C@@H](OC(C)=O)[C@H](OC(C)=O)[C@@H]2O[C@H]2O[C@H](COC(C)=O)[C@@H](OC(C)=O)[C@H](OC(N)=O)[C@H]2OC(C)=O)C(=O)OCc2c1cc1n(c2=O)Cc2cc3ccccc3nc2-1 | 11.3 | 1.5 | 1.3 | 1.6 | Active | Active | – | –
CC[C@@]1(OC(=O)NCCO[C@@H]2O[C@H](CO)[C@H](O)[C@H](O)[C@H]2O)C(=O)OCc2c1cc1n(c2=O)Cc2cc3ccccc3nc2-1 | 9.3 | 2.2 | 4.1 | 4.9 | – | – | – | –
CC[C@@]1(OC(=O)NCCOCCOC2O[C@H](COC(C)=O)[C@@H](OC(C)=O)[C@H](OC(C)=O)[C@@H]2OC(C)=O)C(=O)OCc2c1cc1n(c2=O)Cc2cc3ccccc3nc2-1 (single isomer, unassigned) | 10.3 | 20.6 | 4.4 | 4.8 | – | – | – | –
CC[C@@]1(OC(=O)NCCOCCO[C@@H]2O[C@H](CO)[C@@H](O)[C@H](O)[C@@H]2O)C(=O)OCc2c1cc1n(c2=O)Cc2cc3ccccc3nc2-1 | 3.2 | 22.4 | 5.6 | 0.3 | – | – | – | –
CC[C@@]1(OC(=O)NCCO[C@@H]2O[C@H](CO)[C@@H](O)[C@H](O)[C@H]2O)C(=O)OCc2c1cc1n(c2=O)Cc2cc3ccccc3nc2-1 | 10.3 | 3.5 | 4.3 | 3.8 | – | – | – | –
CC[C@@]1(OC(=O)NCCOCCO[C@@H]2O[C@H](CO)[C@H](O)[C@H](O)[C@H]2O)C(=O)OCc2c1cc1n(c2=O)Cc2cc3ccccc3nc2-1 | 10.6 | 43.5 | 2.6 | 2.8 | – | – | – | –
CC[C@@]1(OC(=O)NCCOCCOCCO[C@@H]2O[C@H](CO)[C@@H](O)[C@H](O)[C@H]2O)C(=O)OCc2c1cc1n(c2=O)Cc2cc3ccccc3nc2-1 | 12.5 | 0.7 | 4.8 | 1.3 | – | – | – | –
CC[C@@]1(OC(=O)NCCO[C@@H]2O[C@H](COC(C)=O)[C@@H](OC(C)=O)[C@H](OC(C)=O)[C@@H]2OC(C)=O)C(=O)OCc2c1cc1n(c2=O)Cc2cc3ccccc3nc2-1 | 9.7 | 2.3 | 7.5 | 4.3 | – | – | – | –
CC[C@@]1(OC(=O)NCCOCCOC2O[C@H](COC(C)=O)[C@@H](OC(C)=O)[C@H](OC(C)=O)[C@H]2OC(C)=O)C(=O)OCc2c1cc1n(c2=O)Cc2cc3ccccc3nc2-1 (single isomer, unassigned) | 10.3 | 12.3 | 4.2 | 2.1 | – | – | – | –
CC[C@@]1(OC(=O)NCCOCCO[C@@H]2O[C@H](CO)[C@@H](O)[C@H](O)[C@H]2O)C(=O)OCc2c1cc1n(c2=O)Cc2cc3ccccc3nc2-1 | 9.6 | 24.6 | 0.5 | 1.2 | – | – | – | –
CC[C@@]1(OC(=O)NCCOCCOCCOC2O[C@H](COC(C)=O)[C@@H](OC(C)=O)[C@H](OC(N)=O)[C@@H]2OC(C)=O)C(=O)OCc2c1cc1n(c2=O)Cc2cc3ccccc3nc2-1 (single isomer, unassigned) | 31.4 | 3.4 | 4.6 | 1.8 | – | – | – | –
CC[C@@]1(OC(=O)NCCO[C@@H]2O[C@H](COC(C)=O)[C@@H](OC(C)=O)[C@H](OC(C)=O)[C@H]2OC(C)=O)C(=O)OCc2c1cc1n(c2=O)Cc2cc3ccccc3nc2-1 | 24.8 | 29.5 | 15 | 29.9 | – | – | – | –
CC[C@@]1(OC(=O)NCCOCCOCCO[C@@H]2O[C@H](CO)[C@@H](O)[C@H](O)[C@@H]2O)C(=O)OCc2c1cc1n(c2=O)Cc2cc3ccccc3nc2-1 | 16.3 | 0.6 | 0.5 | 0.8 | – | – | – | –
CC[C@@]1(OC(=O)NCCO[C@@H]2O[C@H](COC(C)=O)[C@@H](OC(C)=O)[C@H](OC(C)=O)[C@@H]2O[C@H]2O[C@H](COC(C)=O)[C@@H](OC(C)=O)[C@H](OC(N)=O)[C@H]2OC(C)=O)C(=O)OCc2c1cc1n(c2=O)Cc2cc3ccccc3nc2-1 | 25.1 | 1.6 | 6.7 | 4.2 | Active | – | – | –
CC[C@@]1(O)C(=O)OCc2c1cc1n(c2=O)Cc2cc3cc(O)ccc3nc2-1 | – | – | – | – | Active | – | – | –
CC[C@@]1(O)C(=O)OCc2c1cc1n(c2=O)Cc2cc3ccccc3nc2-1 [CAMPTOTHECIN] | 0.2 | 0.6 | 0.4 | 0.4 | – | – | 60 (≈ 172 µM) | 5
CC[C@@]1(OC(=O)NCCO[C@@H]2O[C@H](CO)[C@@H](O)[C@H](OC(N)=O)[C@@H]2O)C(=O)OCc2c1cc1n(c2=O)Cc2cc3ccccc3nc2-1 | 32.8 | 3.2 | 2.3 | 11.6 | – | – | – | –
CC[C@@]1(OC(=O)NCCO[C@@H]2O[C@H](COC(C)=O)[C@H](OC(C)=O)[C@H](OC(C)=O)[C@H]2OC(C)=O)C(=O)OCc2c1cc1n(c2=O)Cc2cc3ccccc3nc2-1 | 37.5 | 8.6 | 29.5 | 60.2 | – | – | – | –
CC[C@@]1(OC(=O)NCCOCCOCCO[C@@H]2O[C@H](COC(C)=O)[C@@H](OC(C)=O)[C@H](OC(C)=O)[C@@H]2OC(C)=O)C(=O)OCc2c1cc1n(c2=O)Cc2cc3ccccc3nc2-1 | 28.9 | 3.4 | 0.6 | 1.6 | – | – | – | –
CC[C@@]1(OC(=O)NCCOCCOCCO[C@@H]2O[C@H](CO)[C@@H](O)[C@H](OC(N)=O)[C@@H]2O)C(=O)OCc2c1cc1n(c2=O)Cc2cc3ccccc3nc2-1 | 18.2 | 0.4 | 0.9 | 0.8 | – | – | – | –
CC[C@@]1(OC(=O)NCCOCCOCCO[C@@H]2O[C@H](COC(C)=O)[C@H](OC(C)=O)[C@H](OC(C)=O)[C@H]2OC(C)=O)C(=O)OCc2c1cc1n(c2=O)Cc2cc3ccccc3nc2-1 | 8.3 | 0.8 | 0.9 | 0.7 | Active | – | – | –
